Experimental data as given in ChEMBL document CHEMBL5252510, “A Novel Potent Oral Series of VEGFR2 Inhibitors Abrogate Tumor Growth by Inhibiting Angiogenesis” (J Med Chem, 2016).

How the values were obtained:
BaF3 [1] = experiment: Antiproliferative activity against mouse BaF3 cells expressing Trp-MET assessed as cell growth inhibition measured after 72 hrs by Alamar Blue assay; conditions: BaF3, 72 h
[2] = Toxicity in C57BL/6jNpa mouse harbouring mouse B16-BL6 cells assessed as effect on white blood cell count at 3 mg/kg, po qd administered started on day 7 post implantation measured after 21 days; type: organism-based; conditions: in vivo, 504 h, time 7-21 day
In short: (§1)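 B16/BL6 melanoma cells (50000) injected intradermally into dorsal pinna of both ears of female mice (18–20 g). Randomized on day 7 into groups of 5-6 by primary tumor size, then dosed orally once daily for 14 days in PEG300 or PEG200. Sacrificed day 21; blood analysed directly for platelets, red and white cell counts, hematocrit. Body and spleen weight recorded versus healthy naive mouse.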

[3] = molecular target: Vascular endothelial growth factor receptor 1 (Homo sapiens, UniProt P17948); experiment: Inhibition of human recombinant GST-fused VEGFR1 kinase domain transphosphorylation expressed in baculovirus expression system using poly-Glu-Tyr (4:1) as substrate measured after 10 mins in presence of gamma-[33P]-ATP by scintillation counting analysis
Chain of Vascular endothelial growth factor receptor 1 (P17948 whole entry, the tested form may be a part): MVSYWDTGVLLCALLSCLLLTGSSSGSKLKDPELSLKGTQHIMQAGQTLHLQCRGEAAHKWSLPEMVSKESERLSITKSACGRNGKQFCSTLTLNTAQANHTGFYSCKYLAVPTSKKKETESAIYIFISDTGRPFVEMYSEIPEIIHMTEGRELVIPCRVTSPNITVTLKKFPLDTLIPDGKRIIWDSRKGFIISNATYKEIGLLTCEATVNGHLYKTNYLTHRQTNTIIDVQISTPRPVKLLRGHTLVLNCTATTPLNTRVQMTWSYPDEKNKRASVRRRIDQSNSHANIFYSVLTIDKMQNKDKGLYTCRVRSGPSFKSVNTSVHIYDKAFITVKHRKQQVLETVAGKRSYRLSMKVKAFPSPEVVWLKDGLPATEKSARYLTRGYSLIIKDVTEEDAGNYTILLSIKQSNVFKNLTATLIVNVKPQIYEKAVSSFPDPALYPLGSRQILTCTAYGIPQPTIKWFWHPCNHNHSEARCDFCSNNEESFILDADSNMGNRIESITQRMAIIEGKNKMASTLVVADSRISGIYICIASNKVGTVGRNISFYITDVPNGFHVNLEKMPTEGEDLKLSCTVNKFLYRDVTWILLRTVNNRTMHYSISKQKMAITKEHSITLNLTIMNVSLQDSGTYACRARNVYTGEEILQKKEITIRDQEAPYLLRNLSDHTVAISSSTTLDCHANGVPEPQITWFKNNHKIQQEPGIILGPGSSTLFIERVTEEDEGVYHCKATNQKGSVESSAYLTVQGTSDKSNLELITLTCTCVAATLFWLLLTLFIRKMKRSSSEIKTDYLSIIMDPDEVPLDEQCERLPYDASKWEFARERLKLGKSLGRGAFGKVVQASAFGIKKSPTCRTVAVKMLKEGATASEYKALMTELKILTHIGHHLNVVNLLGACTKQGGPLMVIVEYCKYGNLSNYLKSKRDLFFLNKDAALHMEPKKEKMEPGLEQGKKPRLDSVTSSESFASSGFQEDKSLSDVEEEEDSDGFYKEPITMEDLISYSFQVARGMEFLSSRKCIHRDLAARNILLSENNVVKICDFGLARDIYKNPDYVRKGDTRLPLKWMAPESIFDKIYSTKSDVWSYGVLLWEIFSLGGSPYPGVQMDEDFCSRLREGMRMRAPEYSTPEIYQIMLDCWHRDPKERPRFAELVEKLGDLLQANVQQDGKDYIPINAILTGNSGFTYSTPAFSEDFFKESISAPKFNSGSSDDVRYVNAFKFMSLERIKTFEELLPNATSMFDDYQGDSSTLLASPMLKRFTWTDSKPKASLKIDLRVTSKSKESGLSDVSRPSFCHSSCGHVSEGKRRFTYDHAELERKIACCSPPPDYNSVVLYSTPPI
In short: (§2)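 GST-fused kinase domains were expressed in baculovirus and purified on glutathione-Sepharose. 10 min at ambient temperature, stopped with EDTA. Filter binding and scintillation counting. IC50 by linear regression of percent inhibition.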

[4] = Toxicity in C57BL/6jNpa mouse harbouring mouse B16-BL6 cells assessed as effect on blood platelet count at 3 mg/kg, po qd administered started on day 7 post implantation measured after 21 days; type: organism-based; conditions: in vivo, 504 h, time 7-21 day
In short: (§3)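 Female C57BL/6JNpa mice received 50000 B16/BL6 cells intradermally in both ear pinnae. Randomized on day 7 into groups of 5–6, then dosed 3 mg/kg p.o. daily in PEG200/PEG300 for 14 days. Behavior and well-being were observed. On day 21, blood was analysed for platelet, red and white cell counts and hematocrit.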

[5] = Dose normalized AUC(0 to infinity) in Sprague-Dawley rat at 50 mg/kg, po measured upto 24 hrs by HPLC/UV analysis; type: ADME, organism-based; conditions: in vivo
In short: (§4)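 Female Sprague Dawley rats, 8 weeks old, catheterized. Oral suspension in 0.5 % carboxymethyl cellulose at 50 mg/kg, n=3. Bioavailability taken against 3 mg/kg iv. Plasma sampled 5 min–24 h. Cmax and AUC(0–∞) dose-normalized.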

BaF3 [6] = experiment: Antiproliferative activity against mouse BaF3 cells expressing FLT3-ITD assessed as cell growth inhibition measured after 72 hrs by Alamar Blue assay; conditions: BaF3, 72 h
BaF3 [7] = experiment: Antiproliferative activity against mouse BaF3 cells expressing Tel-FGFR3 assessed as cell growth inhibition measured after 72 hrs by Alamar Blue assay; conditions: BaF3, 72 h
[8] = Toxicity in C57BL/6jNpa mouse harbouring mouse B16-BL6 cells assessed as effect on red blood cell count at 3 mg/kg, po qd administered started on day 7 post implantation measured after 21 days; type: organism-based; conditions: in vivo, 504 h, time 7-21 day; in short: as §1
[9] = Toxicity in C57BL/6jNpa mouse harbouring mouse B16-BL6 cells assessed as effect on body weight at 3 mg/kg, po qd administered started on day 7 post implantation measured after 21 days; type: organism-based; conditions: in vivo, 504 h, time 7-21 day; in short: as §1
[10] = Dose normalized Cmax in Sprague-Dawley rat at 50 mg/kg, po measured upto 24 hrs by HPLC/UV analysis; type: ADME, organism-based; conditions: in vivo; in short: as §4
[11] = Oral bioavailability in Sprague-Dawley rat at 50 mg/kg measured upto 24 hrs by HPLC/UV analysis; type: ADME, organism-based; conditions: in vivo; in short: as §4
B16-BL6 [12] = experiment: Antitumor activity against mouse B16-BL6 cells implanted in C57BL/6jNpa mouse assessed as metastatic tumor growth inhibition at 3 mg/kg, po qd administered started on day 7 post implantation measured after 21 days relative to control; type: functional; conditions: time 7-21 day, read-out: TGI
In short: (§5)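 Female C57BL/6JNpa mice, 50000 B16/BL6 cells intradermally in both ear pinnae; primary tumor area (mm²) imaged days 7, 14, 21; randomized day 7 into groups of 5-6, oral dosing in PEG200 or PEG300 vehicle daily (or every 2 days) for 14 days; day 21 cervical lymph nodes weighed, metastasis lysates assayed for TIE-2 by ELISA; T/C ratios.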

[13] = Toxicity in C57BL/6jNpa mouse harbouring mouse B16-BL6 cells assessed as effect on animal behavior at 3 mg/kg, po qd administered started on day 7 post implantation measured after 21 days; type: organism-based; conditions: in vivo, 504 h, time 7-21 day; in short: as §3
[14] = Tmax in Sprague-Dawley rat at 50 mg/kg, po measured upto 24 hrs by HPLC/UV analysis; type: ADME, organism-based; conditions: in vivo; in short: as §4
[15] = Toxicity in VEGF-induced FVB mouse model at 0.3 to 3 mg/kg, po qd treated for 4 to 6 hrs prior to chamber implantation and continuing for 4 days measured after 24 hrs post last dose; type: organism-based; conditions: in vivo, 120 h, dose 0.3-3 mg/kg, time 5 day
In short: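 Female FVB mice (18–20 g), groups of 6. Porous chambers with VEGF (2 μg/mL) in 0.5 mL 0.8 % agar with heparin (20 U/mL) implanted subcutaneously in flank. Oral dosing once daily in 100 % PEG200 (5 mL/kg), starting 4-6 h before implantation, for 4 days; chambers removed 24 h after last dose. Animals observed for signs of toxicity.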

BaF3 [16] = experiment: Antiproliferative activity against mouse BaF3 cells assessed as cell growth inhibition measured after 72 hrs by Alamar Blue assay; conditions: BaF3, 72 h
BaF3 [17] = experiment: Antiproliferative activity against mouse BaF3 cells expressing KIT D816V mutant assessed as cell growth inhibition measured after 72 hrs by Alamar Blue assay; conditions: BaF3, 72 h
B16-BL6 [18] = experiment: Antitumor activity against mouse B16-BL6 cells implanted in C57BL/6jNpa mouse assessed as primary tumor growth inhibition by measuring T/C ratio at 3 mg/kg, po qd administered started on day 7 post implantation measured after 21 days; type: functional; conditions: time 7-21 day; in short: as §5
[19] = molecular target: Vascular endothelial growth factor receptor 2 (Mus musculus, UniProt P35918); experiment: Inhibition of mouse recombinant GST-fused VEGFR2 kinase domain expressed in baculovirus expression system using poly-Glu-Tyr (4:1) as substrate measured after 10 mins in presence of gamma-[33P]-ATP by scintillation counting analysis; in short: as §2
Chain of Vascular endothelial growth factor receptor 2 (P35918 whole entry, the tested form may be a part): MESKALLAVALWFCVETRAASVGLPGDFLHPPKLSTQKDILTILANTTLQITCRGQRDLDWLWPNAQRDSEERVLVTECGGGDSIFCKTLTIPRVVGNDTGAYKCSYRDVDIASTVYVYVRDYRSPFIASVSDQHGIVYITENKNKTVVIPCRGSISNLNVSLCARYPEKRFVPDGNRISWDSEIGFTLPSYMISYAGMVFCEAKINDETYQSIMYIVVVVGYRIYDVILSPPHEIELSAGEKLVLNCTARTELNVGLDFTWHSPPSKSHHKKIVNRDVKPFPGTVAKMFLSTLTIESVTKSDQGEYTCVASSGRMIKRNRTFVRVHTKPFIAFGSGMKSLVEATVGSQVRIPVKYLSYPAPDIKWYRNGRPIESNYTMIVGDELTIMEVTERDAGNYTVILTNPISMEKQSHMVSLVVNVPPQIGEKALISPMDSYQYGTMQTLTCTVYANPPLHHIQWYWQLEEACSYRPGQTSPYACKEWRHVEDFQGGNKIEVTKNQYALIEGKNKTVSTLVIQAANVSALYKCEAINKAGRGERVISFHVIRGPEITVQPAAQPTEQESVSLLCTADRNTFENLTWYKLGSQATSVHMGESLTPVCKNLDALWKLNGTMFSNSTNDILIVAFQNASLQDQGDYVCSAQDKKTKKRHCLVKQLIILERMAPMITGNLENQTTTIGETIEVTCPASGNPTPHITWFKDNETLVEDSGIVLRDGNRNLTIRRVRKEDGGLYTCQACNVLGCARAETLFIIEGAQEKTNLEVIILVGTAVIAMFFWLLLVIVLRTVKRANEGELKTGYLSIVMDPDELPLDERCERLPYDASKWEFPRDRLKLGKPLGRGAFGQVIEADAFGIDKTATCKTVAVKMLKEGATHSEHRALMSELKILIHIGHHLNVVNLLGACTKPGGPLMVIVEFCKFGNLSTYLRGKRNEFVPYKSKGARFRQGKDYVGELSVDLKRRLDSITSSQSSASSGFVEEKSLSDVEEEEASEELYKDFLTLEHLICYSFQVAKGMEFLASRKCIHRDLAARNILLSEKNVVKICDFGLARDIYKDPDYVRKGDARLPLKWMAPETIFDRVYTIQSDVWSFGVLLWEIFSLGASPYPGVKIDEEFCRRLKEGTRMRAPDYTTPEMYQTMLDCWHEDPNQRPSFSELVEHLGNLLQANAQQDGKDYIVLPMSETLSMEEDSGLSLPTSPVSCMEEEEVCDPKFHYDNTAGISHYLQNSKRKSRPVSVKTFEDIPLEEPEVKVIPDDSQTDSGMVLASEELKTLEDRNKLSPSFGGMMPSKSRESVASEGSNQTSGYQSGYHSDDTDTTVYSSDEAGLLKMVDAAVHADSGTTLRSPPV

BaF3 [20] = experiment: Antiproliferative activity against mouse BaF3 cells expressing ERBB2 V659E mutant assessed as cell growth inhibition measured after 72 hrs by Alamar Blue assay; conditions: BaF3, 72 h
[21] = Toxicity in C57BL/6jNpa mouse harbouring mouse B16-BL6 cells assessed as effect on spleen weight at 3 mg/kg, po qd administered started on day 7 post implantation measured after 21 days; type: organism-based; conditions: in vivo, 504 h, time 7-21 day; in short: as §1
HUVEC = experiment: Antiproliferative activity against VEGF-stimulated HUVEC cells assessed as cell growth inhibition measured after 24 hrs by BrdUrd incorporation based spectrophotometric analysis; conditions: Homo sapiens
[22] = Half-life in Sprague-Dawley rat at 3 mg/kg, iv measured upto 24 hrs by HPLC/UV analysis; type: ADME, organism-based; conditions: in vivo
In short: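 Female Sprague Dawley rats, 8 weeks old, catheterized in the jugular vein and femoral artery, recovered 96 h. IV dose 3 mg/kg in ethanol/NMP/PEG400/5 % glucose (10/10/50/30). n=2. Plasma sampled at 5, 15, 30 min and 1, 2, 4, 6, 8, 24 h.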

BaF3 [23] = experiment: Antiproliferative activity against mouse BaF3 cells expressing Bcr-ABL assessed as cell growth inhibition measured after 72 hrs by Alamar Blue assay; conditions: BaF3, 72 h

IC50 (BaF3 [1])	IC50 [3]	AUC/dose [5]	IC50 (BaF3 [6])	IC50 (BaF3 [7])	IC50 (BaF3 [16])	IC50 (BaF3 [17])	IC50 [19]	IC50 (BaF3 [20])	IC50 (BaF3 [23])	Compound	Activity [2]	Activity [4]	Activity [8]	Activity [9]	inhibition in vivo at 3 mg/kg (B16-BL6 [12])	Activity [13]	Activity [15]	T/C (B16-BL6 [18])	Activity [21]	IC50 (HUVEC)	other results
> 10 µM	0.081 µM	0.67 µmol·h/L	5.65 µM	2.28 µM	> 10 µM	8 µM	0.037 µM	> 10 µM	9.5 µM	Nc1cc(Oc2ccc3c(C(=O)Nc4cccc(C(F)(F)F)c4)cccc3c2)ncn1	Non-Toxic	Non-Toxic	Non-Toxic	Non-Toxic	71%	Non-Toxic	Non-Toxic	0.22	Non-Toxic	1.7 nM	Cmax/dose [10]: 50 nM; bioavailability [11]: 5%; Tmax [14]: 4 h; half-life [22]: 4.1 h
> 10 µM	0.82 µM		> 10 µM	8.27 µM	> 10 µM	> 10 µM	0.165 µM	> 10 µM	4.75 µM	Nc1nccc(Oc2ccc3c(C(=O)Nc4cccc(C(F)(F)F)c4)cccc3c2)n1				Non-Toxic	71%	Non-Toxic	Non-Toxic	0.46	Non-Toxic	0.12 nM	
> 10 µM	0.223 µM	1.37 µmol·h/L	8.2 µM	8.26 µM	> 10 µM	8.51 µM	0.32 µM	> 10 µM	> 10 µM	Nc1nccc(Oc2ccc3c(C(=O)Nc4ccc(F)c(C(F)(F)F)c4)cccc3c2)n1	Non-Toxic	Non-Toxic	Non-Toxic	Non-Toxic	71%	Non-Toxic	Non-Toxic	0.1	Non-Toxic	0.077 nM	Cmax/dose [10]: 70 nM; bioavailability [11]: 9%; Tmax [14]: 5 h; half-life [22]: 16 h
> 10 µM	1.7 µM		> 10 µM	6.54 µM	> 10 µM	> 10 µM	1.5 µM	> 10 µM	7.5 µM	O=C(Nc1cccc(C(F)(F)F)c1)c1cccc2cc(Oc3cc(CO)ncn3)ccc12 [BFH-772]				Non-Toxic	71%	Non-Toxic	Non-Toxic	0.26	Non-Toxic	< 0.01 nM	
> 10 µM	0.333 µM	4.19 µmol·h/L	4.78 µM	2.66 µM	> 10 µM	7.8 µM	0.125 µM	> 10 µM	> 10 µM	Nc1cc(Oc2ccc3c(C(=O)Nc4ccc(F)c(C(F)(F)F)c4)cccc3c2)ncn1	Non-Toxic	Non-Toxic	Non-Toxic	Non-Toxic	71%	Non-Toxic	Non-Toxic	0.34	Non-Toxic	0.003 nM	Cmax/dose [10]: 80 nM; bioavailability [11]: 9%; Tmax [14]: 8 h; half-life [22]: 18.3 h
